Screening results (PubChem)
In the library only some 1.8% were active in any assay of this set; here they are far more common.
NPY-Y2 PAM-ag – NPY-Y2 potentiators or agonists, primary screen, cell-based; actives 0.45% (n = 220,000); activation, % at 3.6 µM; Neuropeptide Y receptor type 2 (Homo sapiens), P49146; cells expressing NPY-Y2, potentiator/agonist read-out; in the data active means activation above about 27%;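 further: cells stimulated with NPY near EC25 plus isoproterenol at EC100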
Target sequence (P49146 whole entry, looked up): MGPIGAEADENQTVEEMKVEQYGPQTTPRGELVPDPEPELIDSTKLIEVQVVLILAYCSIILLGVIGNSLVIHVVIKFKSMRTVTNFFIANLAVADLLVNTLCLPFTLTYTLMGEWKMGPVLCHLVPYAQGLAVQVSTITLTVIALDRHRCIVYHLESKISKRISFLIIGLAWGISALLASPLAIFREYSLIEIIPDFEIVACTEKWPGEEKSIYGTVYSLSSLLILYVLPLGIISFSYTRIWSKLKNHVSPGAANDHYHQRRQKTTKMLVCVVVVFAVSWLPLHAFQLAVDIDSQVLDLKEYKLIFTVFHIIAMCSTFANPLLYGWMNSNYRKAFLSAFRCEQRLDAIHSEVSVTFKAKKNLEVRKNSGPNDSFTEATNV
NPY Y1 blocker – NPY-Y1 receptor antagonists, primary screen, cell-based | Neuropeptide Y receptor type 1 (Homo sapiens), P25929 | inhibition, % at 3.6 µM | HEK293-CNG Y1 cells, membrane potential fluorescence; NPY at EC95, then isoproterenol | actives 1% (n = 200,000);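 active means inhibition above the campaign mean inhibition of all tested compounds plus 3 SD, cut at about 20% in these data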
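material = HEK293 cells with Y1 receptor plus CNG channel | also added = NPY 25 nM then isoproterenol 1 µM plus Ro 20-1724 25 µM | schedule = dye 3 h, compound 60 min room temperature, stimulation 45 min | measured by = membrane potential fluorescence | benchmarks = high control isoproterenol alone, low control NPY with isoproterenol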
NPY Y2 blocker – NPY-Y2 receptor antagonists, primary screen, cell-based. inhibition, % at 2.7 µM. Neuropeptide Y receptor type 2 (Homo sapiens), P49146. NPY-Y2 expressing cells, antagonist mode. actives 0.99% (n = 140,000)
NPY-Y1 PAM-ag – NPY-Y1 receptor potentiators or agonists, primary screen, cell-based | Neuropeptide Y receptor type 1 (Homo sapiens), P25929 | NPY-Y1 expressing cells, potentiator/agonist activation | activation, % at 3.6 µM | actives 0.37% (n = 220,000) | AID 1304, 2008; in the data active means activation above about 33%, passing the limit was not always enough;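 further: cells stimulated with NPY at EC10 then isoproterenol at EC100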
NPY-Y1 ant conf – NPY-Y1 receptor antagonists, retest of hits, confirmation, HEK293-CNG cells, membrane potential fluorescence, triplicate; cAMP; NPY challenge against isoproterenol-raised cAMP; actives 21% (n = 1,200); inhibition, % at 3.6 µM; shares compounds with NPY Y1 blocker; in the data active means inhibition above about 20%
NPY-Y2 antag ct – NPY-Y2 receptor antagonists, selectivity check, confirmation, counter-screen for NPY-Y1 antagonist project, HEK293-CNG cells, membrane potential fluorescence, triplicate. AID 1255, 2008. inhibition, % at 3.6 µM. antagonism; cells given NPY, then isoproterenol. shares compounds with NPY Y1 blocker. actives 28% (n = 1,200)
Each line names hits and unclear results; the compound was inactive in the other large screens (follow-up assays come after a bar, where shown). Unless noted, no stated cut-off is given here; in the data, active means inhibition above about 17%; inactive means the rest.

Cc1ccc(-c2c[n+](CC(=O)c3ccc(Br)cc3)c3n2CCCCC3)cc1	NPY Y1 blocker 35 (no result: NPY Y2 blocker) | NPY-Y1 ant conf 52 | NPY-Y2 antag ct 31
CSc1nc(N2CCN(c3ccccc3Cl)CC2)c2ccccc2n1	NPY Y1 blocker 30 (no result: NPY Y2 blocker) | NPY-Y1 ant conf 22 | NPY-Y2 antag ct 27
Cc1c(-n2c(SCC(=O)O)nnc2-c2ccccc2Br)c(=O)n(-c2ccccc2)n1C	none (no result: NPY Y1 blocker, NPY Y2 blocker)
C[C@@H]1CN(C(=O)c2nc3ccc(Cl)cn3c2CNCC[C@@H]2C[C@@H]3C=C[C@H]2C3)C[C@H](C)O1	NPY Y1 blocker 24 (no result: NPY Y2 blocker) | NPY-Y1 ant conf inactive | NPY-Y2 antag ct inactive
CC(C)n1cc(NC(=O)c2cc(-c3ccccc3)on2)cn1	NPY Y1 blocker 23.6 | NPY-Y1 ant conf inactive | NPY-Y2 antag ct inactive
COc1ccc(NC(=S)N2CCC(N(C)CC3CCCO3)CC2)cc1Cl (stereo unspecified)	none
CCCCn1c(SCC(=O)N2CCC(C)CC2)nc2ccsc2c1=O	NPY Y1 blocker 21 | NPY-Y1 ant conf inactive | NPY-Y2 antag ct inactive
O=C(OCC(=O)N1CCN(c2ccccc2)CC1)c1ccc[n+]([O-])c1	none (no result: NPY Y2 blocker)
Clc1ccc(-c2c[n+](Cc3ccc(Cl)cc3Cl)c3n2CCCCC3)cc1	none (no result: NPY Y1 blocker, NPY Y2 blocker)
COc1ccc(NC(=O)CN2CCN(S(=O)(=O)c3ccc(Cl)cc3)CC2)cc1Cl	none
CC(C)N1C(=O)C(Cc2nc3ccccc3c(=O)n2-c2ccccc2)c2ccccc21 (stereo unspecified)	NPY Y1 blocker 22 | NPY-Y1 ant conf inactive | NPY-Y2 antag ct 18
O=C(C[n+]1cc(-c2ccccc2)n2c1CCCCC2)c1ccc(Cl)cc1	NPY Y1 blocker 37 | NPY-Y1 ant conf 25 | NPY-Y2 antag ct 22
CCOC(=O)CSc1nc(C(C)C)nc2sc(C)c(C)c12	NPY Y1 blocker 23.0 (no result: NPY Y2 blocker) | NPY-Y1 ant conf 39.0 | NPY-Y2 antag ct 41.0
c1coc(CNc2nc3ccccc3n2CCN2CCOCC2)c1	none
Cc1ccc(COC(=O)c2nn(-c3ccccc3)nc2N)cc1	NPY Y1 blocker 29 (no result: NPY Y2 blocker) | NPY-Y1 ant conf 23 | NPY-Y2 antag ct inactive
COc1ccc(/C(C)=C2\SC(=S)N(CCC(=O)O)C2=O)cc1	NPY Y1 blocker 23 | NPY-Y1 ant conf inactive | NPY-Y2 antag ct inactive
Cc1ccc(-n2ncc(C(=O)N3CCc4ccccc4C3)c2NC(=O)c2ccco2)cc1C	NPY Y1 blocker 22 | NPY-Y1 ant conf inactive | NPY-Y2 antag ct inactive
CCOC(=O)c1c(CNCCN(CC)CC)n(C)c2cc(Br)c(OC)cc12	NPY Y1 blocker 26.8 | NPY-Y1 ant conf inactive | NPY-Y2 antag ct inactive
Cc1ccc(S(=O)(=O)Nc2c(C)n(C)n(-c3ccccc3)c2=O)cc1C(=O)OCC(=O)N1CCCC(C)C1 (stereo unspecified)	none (no result: NPY Y2 blocker)
Brc1ccccc1OCCOCCOc1cccc2cccnc12	none
CCC(CC(C)(C)O)C(=O)NNC(=S)Nc1ccccc1 (stereo unspecified)	none (no result: NPY Y2 blocker)
COC(=O)/C(=N/Nc1ccccc1C)N1CCCc2ccccc21	NPY Y1 blocker 36 | NPY-Y1 ant conf inactive | NPY-Y2 antag ct inactive
CC1CCCCN1C(=O)C1CCCCN1S(=O)(=O)c1cccc([N+](=O)[O-])c1 (stereo unspecified)	none (no result: NPY Y1 blocker, NPY Y2 blocker)
COc1ccc(/C(C)=N/Nc2nc3ccccc3n3cnnc23)cc1OC	none (no result: NPY Y1 blocker, NPY Y2 blocker)
COc1ccc(C[C@H]2CN3C(=NC[C@@H]3Cc3ccccc3)N2CCNC(=O)CCC2CCCCC2)cc1	NPY Y1 blocker 33.4 (no result: NPY Y2 blocker) | NPY-Y1 ant conf 35.0 | NPY-Y2 antag ct 35.7
O=C(CCC1CC(=O)Nc2ccccc21)NCc1ccccc1 (stereo unspecified)	none
CCOc1ccc(N(CC(=O)N2CCC(Cc3ccccc3)CC2)S(C)(=O)=O)cc1	none (no result: NPY Y2 blocker)
Cn1c(Cc2ccccc2)nnc1SCC(=O)NCCc1ccccc1	none (no result: NPY Y2 blocker)
